High-throughput results (PubChem)
NPR2 activator: GC-B (human) receptor activation. P20594. HEK293-GC-B cells, CNP EC30, cGMP TR-FRET; 0% at EC30 CNP, 100% saturating CNP. activation, % at 10 µM. 370,000 compounds, 0.11% hits;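 active means activation at 10 µM reaching about 35% in either raw or pattern-adjusted values, limit read from the data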
Lipid droplet: modulators of hepatic lipid droplet formation | inhibition, % at 6.5 µM | AML12 mouse hepatocytes, oleate lipid droplets, BODIPY imaging | 240,000 compounds, 0.4% hits;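 active means lipid droplet intensity inhibited by at least 50%, with more than 500 cells counted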
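Assay system: AML12 hepatocytes (mouse) / Also added: 100 µM oleic acid challenge / Times: overnight treatment with compound plus oleate / Detection: high-content imaging of BODIPY-stained droplets and DAPI nuclei / Evaluation: % inhibition of lipid droplet signal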
JMJD2C inh: inhibitors of human GASC-1 (JMJD2C) demethylase; GST-JMJD2C(1-420) H3K9me3 demethylation, DELFIA europium; inhibition, % at 2.35 µM; 330,000 compounds, 0.069% hits;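 active means more than half of a compound's replicate wells show inhibition beyond 50%, single wells judged on their own value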;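 further: signal counts dimethyl H3K9 product captured on neutravidin plate; 0% = median of DMSO wells and 100% = 0.3 times that DMSO median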
Target sequence (Q9H3R0 1-420 limits assumed): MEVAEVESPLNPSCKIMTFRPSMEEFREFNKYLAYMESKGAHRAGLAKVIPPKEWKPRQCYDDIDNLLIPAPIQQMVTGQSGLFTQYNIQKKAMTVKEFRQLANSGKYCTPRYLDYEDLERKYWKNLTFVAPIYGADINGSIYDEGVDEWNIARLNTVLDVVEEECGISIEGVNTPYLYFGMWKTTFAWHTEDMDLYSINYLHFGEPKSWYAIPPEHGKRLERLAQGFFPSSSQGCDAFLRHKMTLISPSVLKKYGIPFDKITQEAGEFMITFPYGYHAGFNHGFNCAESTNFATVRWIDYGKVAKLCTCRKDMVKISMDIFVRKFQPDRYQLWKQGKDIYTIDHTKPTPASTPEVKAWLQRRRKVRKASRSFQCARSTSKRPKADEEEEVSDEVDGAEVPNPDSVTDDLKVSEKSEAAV
GC-A act: GC-A (human) enzyme activation; 370,000 compounds, 0.14% hits; P16066; activation, % at 10 µM; HEK293 GC-A cells, cGMP TR-FRET, EC30 ANP; 0% at EC30 ANP, 100% saturating ANP; AID 1671463; in the data active means activation above about 40%
aDG glyco act: increases alpha dystroglycan glycosylation; 360,000 compounds, 0.22% hits; activation, % at 10 µM; AID 624168; Pro5-aDG cells, alpha-DG glycosylation AlphaScreen (IIH6); 0% Pro5, 100% B10-LARGE cell signal;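 active means activation of at least 8% versus controls, or a plate z-score of at least 8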;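 further: Pro5 are CHO cells carrying HIG-tagged alpha-DG that lacks glycosylation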
NR3A LBD binder: modulators (binders) of human NR3A ligand-binding domain | NR3A LBD differential scanning fluorimetry, Tm shift; 0% = protein alone, 100% = glycine-bound protein | Tm shift relative to glycine control, % at 25 µM | 340,000 compounds, 2.5% hits | AID 1259313;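 active means melting temperature shift of at least 10% of the positive control shift, at one fixed dose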
Starred values were filed as active, the others as inactive. The list is not random: actives were taken first. Their share in the collection is about 3%.

How did CCC(Sc1ccccn1)C(=O)Nc1cccc([N+](=O)[O-])c1 (stereo unspecified) do in these assays?
NPR2 activator: 1; Lipid droplet: -9; JMJD2C inh: -14; GC-A act: -4; aDG glyco act: 0; NR3A LBD binder: 17*

What do the screens show for `CNC(=O)c1ccccc1S(=O)(=O)c1ccccc1C#N`?
NPR2 activator: -9; JMJD2C inh: -7; GC-A act: -2; aDG glyco act: 0; NR3A LBD binder: 11*

Results for Cn1c(CCCOc2ccc(Cl)cc2Cl)nnc1SCC(=O)Nc1ccc(F)c(Cl)c1 ?
NPR2 activator: -8; Lipid droplet: -14; JMJD2C inh: -5; GC-A act: -20; aDG glyco act: 0; NR3A LBD binder: 24*

How did CNC(=S)Nc1cc(C(F)(F)F)ccc1Cl do in these assays?
NPR2 activator: 1; Lipid droplet: -8; JMJD2C inh: -8; GC-A act: 0; aDG glyco act: 0; NR3A LBD binder: 8

What do the screens show for `CC1(c2nnnn2Cc2ccccc2)CN(S(C)(=O)=O)CC(=O)N1Cc1cccs1` (stereo unspecified)?
NPR2 activator: 0; GC-A act: -1

How did CC(=O)Nc1ccc(S(=O)(=O)Nc2nc3ccccc3nc2Nc2cccc(O)c2)cc1 do in these assays?
NPR2 activator: 1; Lipid droplet: -28; JMJD2C inh: 1; GC-A act: 1; aDG glyco act: 0; NR3A LBD binder: 19*

What do the screens show for `COc1ccc(C(=O)Nc2ccc(S(=O)(=O)NC(C)(C)C)cc2)cc1[N+](=O)[O-]`?
NPR2 activator: -2; Lipid droplet: 2; JMJD2C inh: -5; GC-A act: -7; aDG glyco act: 0; NR3A LBD binder: 28*

How did O=C(/C=C\c1ccco1)Nc1nc(-c2ccccc2)cs1 do in these assays?
NPR2 activator: 2; Lipid droplet: 18; JMJD2C inh: -2; GC-A act: 10; aDG glyco act: 0; NR3A LBD binder: -8

Results for O=C(N/N=C/c1ccc2c(c1)OCO2)C(=O)Nc1ccccc1Cl ?
NPR2 activator: 8; Lipid droplet: 4; JMJD2C inh: 2; GC-A act: 2; aDG glyco act: 0; NR3A LBD binder: 14*

What do the screens show for `O=C(N/N=C/c1ccc(O)cc1O)c1ccc(NC(=O)C2CCCCC2)cc1`?
NPR2 activator: -1; Lipid droplet: -2; JMJD2C inh: 20; GC-A act: 0; aDG glyco act: 0; NR3A LBD binder: 23*

What do the screens show for `O=S(=O)(NCCNS(=O)(=O)c1c(F)cccc1F)c1ccc2c(c1)OCCO2`?
NPR2 activator: -1; GC-A act: 1; aDG glyco act: 0; NR3A LBD binder: -8

How did O=C(Nc1ccc(Cl)cc1Cl)O[C@@H]1CC[C@@]23CCCN2C(=O)CCC[C@H]3C1 do in these assays?
NPR2 activator: 1; GC-A act: -3

Results for O=C(c1ccccc1)N1N=C(c2ccc(F)cc2)CC1c1ccc(F)cc1 (stereo unspecified) ?
NPR2 activator: 0; GC-A act: 2; aDG glyco act: 0; NR3A LBD binder: -1

How did OC(c1cc(F)cc(Cl)c1)c1ncc(-c2cccc(C(F)(F)F)c2)[nH]1 (stereo unspecified) do in these assays?
NPR2 activator: -7; GC-A act: 1; aDG glyco act: 2

Results for C=CCNC(=O)/C(C#N)=C\c1cc(Cl)c(O)c(OCC)c1 ?
NPR2 activator: 1; Lipid droplet: -28; JMJD2C inh: 9; GC-A act: -4; aDG glyco act: 0; NR3A LBD binder: -11

How did O=C(Nc1ccc(Cl)cc1)N(C1=NCCC1)c1ccc(OC(F)F)cc1 do in these assays?
NPR2 activator: 1; JMJD2C inh: 2; GC-A act: 1; aDG glyco act: 0; NR3A LBD binder: 23*

How did O=C(NCc1ccccc1)c1ccc(NC(=O)c2ccco2)cc1 do in these assays?
NPR2 activator: -2; Lipid droplet: -4; JMJD2C inh: -2; GC-A act: 1; aDG glyco act: 0; NR3A LBD binder: 19*

How did O=C(Nc1ccc(F)cc1)Nc1ccc(NC(=O)c2ccccc2O)cc1 do in these assays?
NPR2 activator: 0; Lipid droplet: 2; JMJD2C inh: -1; GC-A act: -1; aDG glyco act: 0; NR3A LBD binder: 32*

How did COc1ccc(CN2C(=O)[C@H]3Cc4c([nH]c5ccccc45)C(C)(C)N3C2=O)cc1 do in these assays?
NPR2 activator: 12; JMJD2C inh: 10; GC-A act: 14; aDG glyco act: 0; NR3A LBD binder: -3

What do the screens show for `Cc1sc2ncnc(OCC(=O)NCc3cccs3)c2c1C`?
NPR2 activator: 2; Lipid droplet: -8; JMJD2C inh: -19; GC-A act: -3; aDG glyco act: 0; NR3A LBD binder: -1

Results for OCCC1CN(Cc2ccncc2)CCN1C1CCCC1 (stereo unspecified) ?
NPR2 activator: -1; Lipid droplet: 11; JMJD2C inh: 1; GC-A act: 2; aDG glyco act: 0; NR3A LBD binder: 1

What do the screens show for `COc1cc(NC(=O)CN2CCN(c3ccccc3)CC2)c(C)cc1[N+](=O)[O-]`?
NPR2 activator: -1; Lipid droplet: -11; JMJD2C inh: 10; GC-A act: -1; aDG glyco act: 0; NR3A LBD binder: -1

What do the screens show for `O=C(CCCSc1ccc(Cl)cc1)Nc1cc(S(=O)(=O)N2CCOCC2)ccc1O`?
NPR2 activator: -4; JMJD2C inh: 21; GC-A act: 7; aDG glyco act: 0; NR3A LBD binder: 8

What do the screens show for `O=C(Nc1ccc([N+](=O)[O-])cc1)Nc1ccc2c(c1)OCCO2`?
NPR2 activator: 2; Lipid droplet: -9; JMJD2C inh: -6; GC-A act: -1; aDG glyco act: 1; NR3A LBD binder: 21*

Results for O=C(CNC(=O)c1cc(=O)[nH]c2ccc(S(=O)(=O)N3CCOCC3)cc12)Nc1ccc(F)c(F)c1 ?
NPR2 activator: -1; GC-A act: -3; aDG glyco act: 2; NR3A LBD binder: 3

Results for Nc1c(C(=O)Nc2ccccc2F)sc2nc(-c3cccnc3)ccc12 ?
NPR2 activator: -2; Lipid droplet: 6; JMJD2C inh: -15; GC-A act: 11; aDG glyco act: 0; NR3A LBD binder: 15*

Results for O=C(CCN1CCOCC1)c1ccc(Cl)cc1 ?
NPR2 activator: -4; Lipid droplet: 2; JMJD2C inh: 0; GC-A act: 58*; aDG glyco act: 0; NR3A LBD binder: 1

Results for O=C(CSc1nc(NS(=O)(=O)c2ccccc2)cc(=O)[nH]1)Nc1ccc(Cl)cc1 ?
NPR2 activator: -1; Lipid droplet: -8; GC-A act: -2; aDG glyco act: 0; NR3A LBD binder: -20

How did O=C(CCN1CCC(c2ccccc2)C1)c1cccs1 (stereo unspecified) do in these assays?
NPR2 activator: 0; JMJD2C inh: 6; GC-A act: 52*; aDG glyco act: 1; NR3A LBD binder: 0
